Screening data deposited in PubChem by Broad Institute.
Cneo AK release: causes C. neoformans cell lysis; 360,000 compounds, 0.2% hits; adenylate kinase release luminescence, 4 h; normalised: neutral wells 0, clomiphene wells 100; AID 651654; lysis activity, % at 15 µM;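 active = mean lysis activity across replicates of at least 80%, whatever share of replicates individually reach that level; inactive = mean lysis activity below 80%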
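Test system: log-phase Cryptococcus neoformans yeast cells. Input: 5 × 10^6 yeast cells/mL. Medium: fresh YPD growth medium. Doses: single dose. Incubation: static 4 h at 37 °C with compound, 1 h detection. Measured by: luminescent adenylate kinase detection reagent. Read-out: signal increase indicating cell lysis. Benchmarks: Clomiphene.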
CAL PDZ FP-1: inhibitors of human CAL PDZ peptide binding | purified CAL PDZ, TMR-peptide fluorescence polarization, 1 h | 330,000 compounds, 0.02% hits | inhibition, % at 20 µM | Q9HD26;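 active = highest replicate inhibition of at least 40%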;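 note: plate controls were DMSO neutral control wells for no effect and unlabeled competitor peptide control wells for full effect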
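System: tagged CAL PDZ domain. Schedule: 1 h room-temperature incubation prior to read. Signal: fluorescence polarization (mP). Measure: percent inhibition from loss of millipolarization.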
CAL PDZ FP-2: inhibitors of human CAL PDZ peptide binding; 300,000 compounds, 0.92% hits; inhibition, % at 24.9 µM; purified CAL PDZ, TMR-peptide fluorescence polarization, 1 h;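 active = mean inhibition of at least 30% with at least half of replicates also reaching 30%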;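 note: 0% = DMSO neutral control and 100% = excess unlabeled competitor peptide PRC23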
PglD DTNB: inhibitors of Campylobacter jejuni PglD acetyltransferase; purified PglD enzyme, DTNB colorimetric CoA detection; inhibition, % at 12.5 µM; 360,000 compounds, 0.098% hits; AID 602405; in the data active = inhibition above about 16%, passing the limit was not always enough
miR-122 sensor: blocks miR-122 activity in Huh7 sensor cells; activation (reporter increase), % at 12.5 µM; 340,000 compounds, 0.3% hits; Huh7 miR-122 Renilla luciferase sensor, 48 h; neutral wells = 0, positive control = 100; AID 602342;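 active = mean replicate activation score at least 90 and every replicate individually at or above 90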;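 note: higher luciferase means less miR-122 activity so hits act as miR-122 inhibitors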
* hit, by the source's call; nt = no result given; + = active, no number; [ ] = another dose, or the depositor's remark. The list is not random: actives were taken first. Their share in the collection is about 1.1%.

SMILES	Cneo AK release	CAL PDZ FP-1	CAL PDZ FP-2	PglD DTNB	miR-122 sensor
O=C(Nc1cccc(S(=O)(=O)N2CCCCC2)c1)c1ccc(OCC2CCCO2)cc1 (stereo unspecified)	0	0	-5	2	-2
CCCNC(=O)Nc1ccc2c(c1)C(=O)N(C)C[C@@H](OC)[C@@H](C)CN(C(=O)CC)[C@H](C)CO2	91*	nt	nt	-3	29[16.7 µM]
CCOc1ccccc1NC(=O)C(=O)N/N=C/c1cc(Br)ccc1O	nt	0	67*	nt	1
Cc1cc2c3c([nH]c2cc1S(=O)(=O)NCc1ccc(CN2CCCCCC2)o1)CCCC3=O	1	0	1	-3	-4
COc1ccccc1NC(=O)CN1CCC(c2nc3ccc(C)cc3[nH]2)CC1	-2	-1	93*	4	7
CSc1ccccc1NC(=O)CSc1cccc[n+]1[O-]	1	0	nt	1	6
C[C@@H]1CN([C@H](C)CO)C(=O)c2cc(NS(=O)(=O)c3cn(C)cn3)ccc2O[C@@H](C)CCCCO[C@H]1CN(C)Cc1ccc2c(c1)OCO2	2	nt	nt	0	13[16.7 µM]
CC(=O)c1ccc(NS(=O)(=O)c2ccc3c(c2)N(C)CCO3)cc1	0	-1	-2	-5	134*
C=CCNC(=O)NC(=O)c1csc([N+](=O)[O-])c1	-3	-1	4	8	-4
COc1ccc(S(=O)(=O)N(C)C[C@@H]2Oc3ccc(NC(=O)C4CC4)cc3C(=O)N([C@H](C)CO)C[C@H]2C)cc1	55	nt	nt	16*	25[16.7 µM]
COc1ccc(S(=O)(=O)Nc2ccc3c(c2)CC(=O)N([C@H](C)CO)C[C@@H](C)[C@@H](CN(C)Cc2ccc(C(=O)Nc4ccccc4N)cc2)O3)cc1	nt	nt	nt	nt	-2[16.7 µM]
C[C@H](CO)N1C[C@H](C)[C@H](CN(C)Cc2ccc(C(=O)O)cc2)Oc2ccc(N(C)C)cc2C1=O	nt	nt	nt	nt	-3[16.7 µM]
C[C@H](CO)N1C[C@H](C)[C@H](CN(C)S(=O)(=O)c2ccc(Cl)cc2)Oc2ccc(NC(=O)Nc3ccc(C(F)(F)F)cc3)cc2CC1=O	nt	nt	nt	nt	94*[16.7 µM]
O=S(=O)(c1ccccc1)N1CCN=C1SCc1ccc(Cl)cc1	nt	-1	44*	nt	nt
COc1ccc(S(=O)(=O)Nc2ccc(-c3ccc4nnc(C)n4n3)cc2)c(OC)c1	-1	0	nt	-4	92*
CCc1nc2c(OCc3cc(Cl)cc(Cl)c3)cccn2c1N(C)C(=O)Nc1ccccc1OC	3	nt	nt	5	-2
Cc1noc(C)c1NC(=O)Nc1ccc2c(c1)C(=O)N([C@H](C)CO)C[C@@H](C)[C@@H](CN(C)S(=O)(=O)c1cccs1)O2	-1	nt	nt	-2	-4[16.7 µM]
C[C@H](CO)N1C[C@H](C)[C@@H](CN(C)Cc2ccc(C(=O)O)cc2)Oc2ccc(NC(=O)Nc3ccc(C(F)(F)F)cc3)cc2CC1=O	-1	nt	nt	-1	2[16.7 µM]
CC1CN(C(=O)c2cccc(S(=O)(=O)Nc3cc(Cl)ccc3Cl)c2)CC(C)O1 (stereo unspecified)	nt	-1	79*	nt	nt
Cc1cc(C)n2nc(SCc3nnc(-c4ccccc4Br)o3)nc2n1	-2	-2	-3	-11	7
CN(C(=O)COC(=O)c1ccc(Br)c(S(=O)(=O)N2CCOCC2)c1)C1CCCCC1	-1	12	+	4	-13
CCCC(O)C#Cc1cnc2c(c1)C(=O)N([C@H](C)CO)C[C@H](C)[C@H](CN(C)S(=O)(=O)c1cn(C)cn1)O2 (stereo partly specified)	47	nt	nt	-2	5[16.7 µM]
C[C@H](CO)N1C[C@H](C)[C@H](CN(C)Cc2ccccc2F)Oc2cc(C3=CCCC3)ccc2S1(=O)=O	101*	nt	nt	-1	-27[16.7 µM]
COc1ccc(NC(=O)N(C)C[C@@H]2Oc3ccc(NC(=O)Cn4cnnn4)cc3CC(=O)N([C@@H](C)CO)C[C@H]2C)cc1	-1	nt	nt	-2	4[16.7 µM]
Cc1cccc(C)c1NC(=S)NC(C)(C)CO	nt	-1	79*	nt	nt
SMILES	Cneo AK release	CAL PDZ FP-1	CAL PDZ FP-2	PglD DTNB	miR-122 sensor
O=C(c1ccccc1)c1ccccc1NC(=O)C1CCCN1Cc1ccccc1 (stereo unspecified)	nt	-1	46*	nt	nt
Cc1ccc(NC(=O)Cc2sc(C)nc2-c2ccc(C)cc2)cc1	nt	-1	-5	nt	nt
O=S(=O)(c1cc(C(F)(F)F)ccc1Cl)N1CCN(c2ncnc3ccccc23)CC1	nt	-1	62*	nt	nt
CC1CCN(CCCNC(=O)c2ccc3c(=O)n(Cc4ccc(Cl)cc4)c(=S)[nH]c3c2)CC1	12	66*	-1	-5	-4
C[C@H](CO)N1C[C@H](C)[C@H](CN(C)Cc2ccc(C(=O)O)cc2)Oc2c(NC(=O)Nc3cccc4ccccc34)cccc2C1=O	-7	nt	nt	-5	3[16.7 µM]
COc1cc(/C=N\NC(=O)c2ccc(-c3ccccc3)cc2)cc(Br)c1O	0	-1	-2	nt	nt
C[C@@H]1CN([C@@H](C)CO)C(=O)c2cc(N(C)C)ccc2O[C@H]1CN(C)Cc1ccc2c(c1)OCO2	-4	nt	nt	0	-6[16.7 µM]
Cc1ccc2[nH]c(=O)c(CN(Cc3cccs3)S(=O)(=O)c3ccc4c(c3)OCCO4)cc2c1	nt	-2	34*	nt	nt
OCCC1CN(CC#Cc2ccccc2)CCN1C1CCCC1 (stereo unspecified)	3	-2	91*	0	-11
N#CCC(=O)Nc1nc(-c2ccc3c(c2)OCCO3)cs1	nt	0	74*	nt	nt
CC(C)(C)C(=O)NC(=S)Nc1ccc(S(=O)(=O)Nc2nccs2)cc1	nt	0	4	nt	nt
CC(C)CC#Cc1cnc2c(c1)C(=O)N([C@H](C)CO)C[C@@H](C)[C@H](CN(C)Cc1ccccn1)O2	3	nt	nt	-2	3[16.7 µM]
Cc1[nH]nc(Nc2ccccc2)c1[N+](=O)[O-]	-1	-1	-3	0	0
CC(C)c1cn(CC[C@H]2CC[C@H](NC(=O)Nc3cc(Cl)cc(Cl)c3)[C@@H](CO)O2)nn1	-1	nt	nt	-3	-2[16.7 µM]
C[C@@H]1CN([C@@H](C)CO)S(=O)(=O)c2ccc(-c3cncnc3)cc2O[C@@H]1CN(C)C	2	nt	nt	1	11[16.7 µM]
CCOc1ccc(NC(=O)CN(C)C(=O)c2ccc3[nH]c4c(c3c2)CC(C)CC4)cc1OCC (stereo unspecified)	-1	0	-5	3	-3
COc1ccc(S(=O)(=O)Nc2ccc3c(c2)C(=O)N([C@H](C)CO)C[C@@H](C)[C@@H](CN(C)C(=O)Nc2ccccc2)O3)cc1	83*	nt	nt	3	-2[16.7 µM]
C[C@H]1CCCCO[C@@H](CN(C)Cc2ccccc2)[C@@H](C)CN([C@@H](C)CO)C(=O)c2cc(NS(=O)(=O)c3ccc(F)cc3)ccc2O1	3	nt	nt	0	-6[16.7 µM]
COc1ccc(Br)cc1CNc1ccc2[nH]c(=O)[nH]c2c1	nt	-1	67*	nt	-9
CCn1c(SCc2ccc(F)cc2)nnc1C1CCN(S(=O)(=O)c2ccc(OC)cc2)CC1	1	-2	49*	0	-7
